A word on the inhibition: it is the percentage by which the read-out fell short of the control. A lower inhibition goes with little suppression. A word on the pIC50: it is −log10 of the IC50, conventionally taken in molar units. Lower therefore signals a high IC50.

Molecules are shown by their SMILES. pIC50: −log10 of the molar value. The source made the active and inactive calls. The calls are words filed in the database; no cut-off is given here. *1 amine or outer side, *2 acyl side, *3 side chain or, on linkers, in order; H or OH if unused. Where a SMILES comes first, the peptide text is derived from it. Bridges are numbered along the chain shown (N, C = ends). [ ]: non-standard residue; d: D form. hTyr = N[C@@H](CCc1ccc(O)cc1)C(=O)O; aIle = CC[C@@H](C)[C@H](N)C(=O)O; NMeA = CN[C@@H](C)C(=O)O; CO = O=C([*:1])[*:2]

This passage reports inhibition, Activity and IC50 results from ChEMBL document CHEMBL1155746, “Isolation of new protein phosphatase inhibitors from two cyanobacteria species, Planktothrix spp” (J Nat Prod, 2001).

One assay is filed under the species Oryctolagus cuniculus. As to the kind of experiment: Inhibition of rabbit skeletal muscle PP1 at 100 ug/mL by liquid scintillation counter. In a few lines:
(§1)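 Enzyme at 0.05 unit/50 µL was incubated with 32P-labelled myelin basic protein, which had been phosphorylated using cAMP-dependent kinase catalytic subunit and γ-[32P]ATP. Reactions ran at 30 °C for 10 min in duplicate and were stopped with 20% trichloroacetic acid on ice. Released 32Pi in the supernatant was counted by liquid scintillation. The control received MeOH.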

The target in assay [1] is Dual specificity protein phosphatase 3 (Homo sapiens) (UniProt P51452). Briefly: Inhibition of human dual specificity protein phosphatase VHR expressed in Escherichia coli JM109 at 100 ug/mL.
Chain of Dual specificity protein phosphatase 3 (Homo sapiens) (P51452 whole entry, looked up): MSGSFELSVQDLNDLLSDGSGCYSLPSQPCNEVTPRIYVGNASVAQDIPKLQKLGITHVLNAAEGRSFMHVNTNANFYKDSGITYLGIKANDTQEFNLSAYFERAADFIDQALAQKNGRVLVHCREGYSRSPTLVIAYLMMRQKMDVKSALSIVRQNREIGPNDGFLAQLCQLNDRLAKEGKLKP
Assay [2] in a line: Inhibition of PTP-S2 expressed in Escherichia coli JM109 at 100 ug/mL.
Assay [3] has as its target T1, M-phase inducer phosphatase 2 (Homo sapiens) (UniProt P30305).
T1 sequence (whole entry): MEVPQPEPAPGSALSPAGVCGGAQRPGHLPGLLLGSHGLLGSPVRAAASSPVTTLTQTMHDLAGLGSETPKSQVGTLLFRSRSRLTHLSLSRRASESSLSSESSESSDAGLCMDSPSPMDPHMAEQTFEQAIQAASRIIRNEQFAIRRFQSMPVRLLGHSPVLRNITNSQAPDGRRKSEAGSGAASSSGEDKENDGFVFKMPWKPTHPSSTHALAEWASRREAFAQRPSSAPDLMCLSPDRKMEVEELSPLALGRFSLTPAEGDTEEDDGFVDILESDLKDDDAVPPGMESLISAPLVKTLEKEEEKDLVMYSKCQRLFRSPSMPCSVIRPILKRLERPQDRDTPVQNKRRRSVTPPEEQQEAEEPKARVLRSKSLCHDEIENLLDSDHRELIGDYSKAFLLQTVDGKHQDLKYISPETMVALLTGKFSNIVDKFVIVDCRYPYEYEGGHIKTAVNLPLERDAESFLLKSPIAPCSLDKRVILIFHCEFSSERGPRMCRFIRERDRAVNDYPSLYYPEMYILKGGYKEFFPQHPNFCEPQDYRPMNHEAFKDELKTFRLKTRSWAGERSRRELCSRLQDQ
Briefly: Inhibition of human dual specificity protein phosphatase Cdc25B expressed in Escherichia coli BL21 (DE3) at 100 ug/mL. In a few lines: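 The catalytic subunit was expressed from pET21b and purified. Substrate was 200 µM 3-O-methylfluorescein phosphate in 100 mM Tris-HCl, 40 mM NaCl, 1 mM dithiothreitol, 20% glycerol, pH 8.2, at 37 °C for 20 min. Reactions were stopped with 6 M guanidine-HCl/1 M MES, pH 5.5, and the absorbance increase at 477 nm was read. The control received MeOH.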

For the next assay, the species on record is Homo sapiens. As to the kind of experiment: Inhibition of human red blood cells PP2A at 100 ug/mL by liquid scintillation counter. In short, it runs like this: as §1
Assay [4] in a line: Inhibition of human red blood cell PP2A. In a few lines:
as §1

Assay [5] in a line: Inhibition of rabbit skeletal muscle PP1. Details: species or system Oryctolagus cuniculus. In a few lines: as §1

Turning to `CC[C@H](C)[C@@H]1NC(=O)[C@H](NC(=O)N[C@@H](CCCNC(=N)N)C(=O)O)CCCCNC(=O)[C@H](Cc2ccccc2)NC(=O)[C@H](C)N(C)C(=O)[C@H](CCc2ccc(O)cc2)NC1=O` ({Arg-CO}-[dK]I[hTyr][NMeA]F; lactam 1-C), the inhibition was 38.1% in the assay filed under Oryctolagus cuniculus and 41.5% in the assay listed under Homo sapiens. Moreover, the outcome in assay [1], in assay [2] and in assay [3] was inactive.

As for `CSCC[C@@H]1NC(=O)[C@H](NC(=O)N[C@@H](CCCNC(=N)N)C(=O)O)CCCCNC(=O)[C@H](Cc2ccccc2)NC(=O)[C@H](C)N(C)C(=O)[C@H](CCc2ccc(O)cc2)NC1=O` ({Arg-CO}-[dK]M[hTyr][NMeA]F; lactam 1-C), the values for the inhibition in the assay listed under Oryctolagus cuniculus and in the assay filed under Homo sapiens were 43.3% and 62.8%, respectively. The result in assay [1], in assay [2] and in assay [3] was inactive.

For `CC[C@@H](C)[C@@H]1NC(=O)[C@H](NC(=O)N[C@@H](Cc2ccc(O)cc2)C(=O)O)CCCCNC(=O)[C@H](Cc2ccccc2)NC(=O)[C@H](C)N(C)C(=O)[C@H](CCc2ccc(O)cc2)NC1=O` ({Tyr-CO}-[dK][aIle][hTyr][NMeA]F; lactam 1-C), the figures for the inhibition in the assay listed under Oryctolagus cuniculus and in the assay filed under Homo sapiens were 11.2% and 9.6%, respectively. Further, the result in assay [1], in assay [2] and in assay [3] was inactive.

For `CC[C@H](C)[C@@H]1NC(=O)[C@H](NC(=O)N[C@@H](CCCNC(=N)N)C(=O)O)CCCCNC(=O)[C@H](Cc2ccccc2)NC(=O)[C@H](CCc2ccc(O)cc2)N(C)C(=O)[C@H](CCc2ccc(O)cc2)NC1=O` [OSCILLAMIDE C], the results for the inhibition in the assay listed under Oryctolagus cuniculus and in the assay listed under Homo sapiens were 97.3% and 98.4%, respectively. Further, the outcome in assay [1], in assay [2] and in assay [3] was inactive. For the same compound, the pIC50 in assay [4] was 5.88; in assay [5], 6.05.
